# Source: ChEMBL document CHEMBL1817648, “Synthesis and in vitro antibacterial activity of a series of novel gatifloxacin derivatives” (Eur J Med Chem, 2011)
# How the values were obtained:
# [1] = tested on: Staphylococcus epidermidis; assay: Antibacterial activity against methicillin-sensitive Staphylococcus epidermidis 09-6 after 18 to 24 hrs by NCCLS M100-S11 two fold serial dilution method; type: functional
# In short: (§1)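 Two-fold serial dilution in agar medium. MIC read as the lowest concentration giving complete inhibition of bacterial growth after incubation at 35 °C for 18–24 h.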
# Enterococcus faecium [2] = assay: Antibacterial activity against Enterococcus faecium 08-2 after 18 to 24 hrs by NCCLS M100-S11 two fold serial dilution method; type: functional
# Pseudomonas aeruginosa [3] = assay: Antibacterial activity against Pseudomonas aeruginosa 09-33 after 18 to 24 hrs by NCCLS M100-S11 two fold serial dilution method; type: functional
# Enterococcus faecalis [4] = assay: Antibacterial activity against Enterococcus faecalis 08-10 after 18 to 24 hrs by NCCLS M100-S11 two fold serial dilution method; type: functional
# Staphylococcus aureus [5] = assay: Antibacterial activity against methicillin-sensitive Staphylococcus aureus 08-1 after 18 to 24 hrs by NCCLS M100-S11 two fold serial dilution method; type: functional
# [6] = tested on: Staphylococcus epidermidis; assay: Antibacterial activity against methicillin-resistant Staphylococcus epidermidis 09-4 after 18 to 24 hrs by NCCLS M100-S11 two fold serial dilution method; type: functional; in short: as §1
# Escherichia coli [7] = assay: Antibacterial activity against Escherichia coli 08-21 after 18 to 24 hrs by NCCLS M100-S11 two fold serial dilution method; type: functional
# Escherichia coli [8] = assay: Antibacterial activity against Escherichia coli 08-22 after 18 to 24 hrs by NCCLS M100-S11 two fold serial dilution method; type: functional
# Escherichia coli [9] = assay: Antibacterial activity against Escherichia coli ATCC 25922 after 18 to 24 hrs by NCCLS M100-S11 two fold serial dilution method; type: functional; settings: ATCC25922
# Enterococcus faecium [10] = assay: Antibacterial activity against Enterococcus faecium 08-7 after 18 to 24 hrs by NCCLS M100-S11 two fold serial dilution method; type: functional
# [11] = tested on: Staphylococcus epidermidis; assay: Antibacterial activity against methicillin-sensitive Staphylococcus epidermidis 09-3 after 18 to 24 hrs by NCCLS M100-S11 two fold serial dilution method; type: functional; in short: as §1
# Enterococcus faecalis [12] = assay: Antibacterial activity against Enterococcus faecalis 08-12 after 18 to 24 hrs by NCCLS M100-S11 two fold serial dilution method; type: functional
# Staphylococcus aureus [13] = assay: Antibacterial activity against Staphylococcus aureus ATCC 25923 after 18 to 24 hrs by NCCLS M100-S11 two fold serial dilution method; type: functional; settings: ATCC25923
# Klebsiella pneumoniae [14] = assay: Antibacterial activity against Klebsiella pneumoniae 09-22 after 18 to 24 hrs by NCCLS M100-S11 two fold serial dilution method; type: functional
# Klebsiella pneumoniae [15] = assay: Antibacterial activity against Klebsiella pneumoniae 09-23 after 18 to 24 hrs by NCCLS M100-S11 two fold serial dilution method; type: functional
# Pseudomonas aeruginosa [16] = assay: Antibacterial activity against Pseudomonas aeruginosa 09-32 after 18 to 24 hrs by NCCLS M100-S11 two fold serial dilution method; type: functional
# [17] = Cytotoxicity against african green monkey Vero cells after 72 hrs by MTT assay; type: cell-based; settings: chlorocebus sabaeus
# In short: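 Vero cells were kept in Minimum Essential Medium with Earle's salts plus 10% fetal bovine serum at 37 °C under 5% CO₂. Cells were seeded at 1 × 10⁴ per well and allowed to recover 24 h. Medium was then replaced with assay medium containing compound or no drug, and cells were exposed for 72 h. CC₅₀ is the 50% cellular cytotoxic concentration.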
# Pseudomonas aeruginosa [18] = assay: Antibacterial activity against Pseudomonas aeruginosa 09-34 after 18 to 24 hrs by NCCLS M100-S11 two fold serial dilution method; type: functional
# Staphylococcus aureus [19] = assay: Antibacterial activity against methicillin-resistant Staphylococcus aureus 08-1 after 18 to 24 hrs by NCCLS M100-S11 two fold serial dilution method; type: functional; in short: as §1
# Streptococcus pneumoniae [20] = assay: Antibacterial activity against Streptococcus pneumoniae 08-2 after 18 to 24 hrs by NCCLS M100-S11 two fold serial dilution method; type: functional
# Streptococcus pneumoniae [21] = assay: Antibacterial activity against Streptococcus pneumoniae 08-4 after 18 to 24 hrs by NCCLS M100-S11 two fold serial dilution method; type: functional
# Pseudomonas aeruginosa [22] = assay: Antibacterial activity against Pseudomonas aeruginosa ATCC 27853 after 18 to 24 hrs by NCCLS M100-S11 two fold serial dilution method; type: functional
Structure (SMILES),MIC [1],MIC (Enterococcus faecium [2]),MIC (Pseudomonas aeruginosa [3]),MIC (Enterococcus faecalis [4]),MIC (Staphylococcus aureus [5]),MIC [6],MIC (Escherichia coli [7]),MIC (Escherichia coli [8]),MIC (Escherichia coli [9]),MIC (Enterococcus faecium [10]),MIC [11],MIC (Enterococcus faecalis [12]),MIC (Staphylococcus aureus [13]),MIC (Klebsiella pneumoniae [14]),MIC (Klebsiella pneumoniae [15]),MIC (Pseudomonas aeruginosa [16]),MIC (Pseudomonas aeruginosa [18]),MIC (Staphylococcus aureus [19]),MIC (Streptococcus pneumoniae [20]),MIC (Streptococcus pneumoniae [21]),further results
COc1c(N2CCN(C/C(C)=N/NC(C)=O)C(C)C2)c(F)cc2c(=O)c(C(=O)O)cn(C3CC3)c12 (stereo unspecified),0.25 µg/mL,16 µg/mL,64 µg/mL,16 µg/mL,0.25 µg/mL,0.25 µg/mL,16 µg/mL,16 µg/mL,8 µg/mL,16 µg/mL,0.25 µg/mL,16 µg/mL,0.25 µg/mL,0.25 µg/mL,4 µg/mL,0.25 µg/mL,2 µg/mL,0.25 µg/mL,8 µg/mL,0.25 µg/mL,CC50 at 72 h [17]: 707 µg/mL; MIC (Pseudomonas aeruginosa [22]): 4 µg/mL
CO/N=C(\C)CCN1CCN(c2c(F)cc3c(=O)c(C(=O)O)cn(C4CC4)c3c2OC)CC1C (stereo unspecified),1 µg/mL,> 128 µg/mL,> 128 µg/mL,> 128 µg/mL,2 µg/mL,2 µg/mL,> 128 µg/mL,> 128 µg/mL,128 µg/mL,> 128 µg/mL,0.5 µg/mL,> 128 µg/mL,0.5 µg/mL,> 128 µg/mL,> 128 µg/mL,128 µg/mL,> 128 µg/mL,> 128 µg/mL,> 128 µg/mL,> 128 µg/mL,CC50 at 72 h [17]: 157 µg/mL; MIC (Pseudomonas aeruginosa [22]): 128 µg/mL
COc1c(N2CCN(CC#N)C(C)C2)c(F)cc2c(=O)c(C(=O)O)cn(C3CC3)c12 (stereo unspecified),0.25 µg/mL,8 µg/mL,32 µg/mL,8 µg/mL,1 µg/mL,0.25 µg/mL,8 µg/mL,8 µg/mL,4 µg/mL,8 µg/mL,0.25 µg/mL,8 µg/mL,1 µg/mL,2 µg/mL,2 µg/mL,0.25 µg/mL,2 µg/mL,1 µg/mL,8 µg/mL,1 µg/mL,CC50 at 72 h [17]: 354 µg/mL; MIC (Pseudomonas aeruginosa [22]): 2 µg/mL
C[C@H]1COc2c(N3CCN(C)CC3)c(F)cc3c(=O)c(C(=O)O)cn1c23.C[C@H]1COc2c(N3CCN(C)CC3)c(F)cc3c(=O)c(C(=O)O)cn1c23.O [LEVOFLOXACIN],2 µg/mL,4 µg/mL,8 µg/mL,8 µg/mL,0.25 µg/mL,0.5 µg/mL,8 µg/mL,4 µg/mL,2 µg/mL,8 µg/mL,0.06 µg/mL,8 µg/mL,0.25 µg/mL,16 µg/mL,8 µg/mL,16 µg/mL,,0.06 µg/mL,,,
COc1c(N2CCN(O)C(C)C2)c(F)cc2c(=O)c(C(=O)O)cn(C3CC3)c12 (stereo unspecified),0.25 µg/mL,16 µg/mL,32 µg/mL,16 µg/mL,0.25 µg/mL,0.25 µg/mL,16 µg/mL,16 µg/mL,4 µg/mL,16 µg/mL,0.25 µg/mL,16 µg/mL,0.125 µg/mL,2 µg/mL,16 µg/mL,2 µg/mL,4 µg/mL,0.25 µg/mL,16 µg/mL,2 µg/mL,CC50 at 72 h [17]: 19.7 µg/mL; MIC (Pseudomonas aeruginosa [22]): 4 µg/mL
COC(=O)CN1CCN(c2c(F)cc3c(=O)c(C(=O)O)cn(C4CC4)c3c2OC)CC1C (stereo unspecified),32 µg/mL,> 128 µg/mL,128 µg/mL,> 128 µg/mL,32 µg/mL,32 µg/mL,> 128 µg/mL,> 128 µg/mL,128 µg/mL,> 128 µg/mL,32 µg/mL,> 128 µg/mL,8 µg/mL,128 µg/mL,> 128 µg/mL,128 µg/mL,> 128 µg/mL,128 µg/mL,> 128 µg/mL,> 128 µg/mL,CC50 at 72 h [17]: 500 µg/mL; MIC (Pseudomonas aeruginosa [22]): 128 µg/mL
CCOC(=O)CCN1CCN(c2c(F)cc3c(=O)c(C(=O)O)cn(C4CC4)c3c2OC)CC1C (stereo unspecified),> 128 µg/mL,> 128 µg/mL,> 128 µg/mL,> 128 µg/mL,> 128 µg/mL,> 128 µg/mL,> 128 µg/mL,> 128 µg/mL,128 µg/mL,> 128 µg/mL,> 128 µg/mL,> 128 µg/mL,128 µg/mL,> 128 µg/mL,> 128 µg/mL,> 128 µg/mL,> 128 µg/mL,,> 128 µg/mL,> 128 µg/mL,MIC (Pseudomonas aeruginosa [22]): 128 µg/mL
COc1c(N2CCN(C/C(C)=N/NC(N)=O)C(C)C2)c(F)cc2c(=O)c(C(=O)O)cn(C3CC3)c12 (stereo unspecified),1 µg/mL,> 128 µg/mL,> 128 µg/mL,> 128 µg/mL,> 128 µg/mL,2 µg/mL,> 128 µg/mL,> 128 µg/mL,> 128 µg/mL,> 128 µg/mL,2 µg/mL,> 128 µg/mL,4 µg/mL,> 128 µg/mL,> 128 µg/mL,64 µg/mL,> 128 µg/mL,2 µg/mL,64 µg/mL,2 µg/mL,CC50 at 72 h [17]: 500 µg/mL; MIC (Pseudomonas aeruginosa [22]): > 128 µg/mL
COc1c(N2CCNC(C)C2)c(F)cc2c(=O)c(C(=O)O)cn(C3CC3)c12 (stereo unspecified) [GATIFLOXACIN],8 µg/mL,2 µg/mL,4 µg/mL,4 µg/mL,0.06 µg/mL,0.25 µg/mL,4 µg/mL,4 µg/mL,2 µg/mL,4 µg/mL,0.25 µg/mL,2 µg/mL,0.125 µg/mL,0.125 µg/mL,2 µg/mL,8 µg/mL,1 µg/mL,0.125 µg/mL,4 µg/mL,0.25 µg/mL,MIC (Pseudomonas aeruginosa [22]): 1 µg/mL
CO/N=C(\C)CN1CCN(c2c(F)cc3c(=O)c(C(=O)O)cn(C4CC4)c3c2OC)CC1C (stereo unspecified),4 µg/mL,> 128 µg/mL,> 128 µg/mL,> 128 µg/mL,0.25 µg/mL,0.5 µg/mL,> 128 µg/mL,> 128 µg/mL,64 µg/mL,> 128 µg/mL,0.5 µg/mL,> 128 µg/mL,0.5 µg/mL,> 128 µg/mL,> 128 µg/mL,64 µg/mL,> 128 µg/mL,> 128 µg/mL,64 µg/mL,2 µg/mL,CC50 at 72 h [17]: 49.6 µg/mL; MIC (Pseudomonas aeruginosa [22]): 32 µg/mL
COc1c(N2CCN(CC(C)=O)C(C)C2)c(F)cc2c(=O)c(C(=O)O)cn(C3CC3)c12 (stereo unspecified),0.25 µg/mL,32 µg/mL,128 µg/mL,32 µg/mL,1 µg/mL,2 µg/mL,128 µg/mL,32 µg/mL,8 µg/mL,32 µg/mL,0.25 µg/mL,128 µg/mL,0.25 µg/mL,16 µg/mL,2 µg/mL,2 µg/mL,16 µg/mL,16 µg/mL,32 µg/mL,2 µg/mL,CC50 at 72 h [17]: 500 µg/mL; MIC (Pseudomonas aeruginosa [22]): 8 µg/mL
COc1c(N2CCN(CC/C(C)=N/NC(N)=O)C(C)C2)c(F)cc2c(=O)c(C(=O)O)cn(C3CC3)c12 (stereo unspecified),0.25 µg/mL,8 µg/mL,16 µg/mL,8 µg/mL,1 µg/mL,1 µg/mL,8 µg/mL,4 µg/mL,2 µg/mL,8 µg/mL,0.25 µg/mL,8 µg/mL,0.5 µg/mL,1 µg/mL,2 µg/mL,0.25 µg/mL,2 µg/mL,2 µg/mL,8 µg/mL,2 µg/mL,CC50 at 72 h [17]: 31.2 µg/mL; MIC (Pseudomonas aeruginosa [22]): 4 µg/mL
